# Data taken from ChEMBL document CHEMBL1136006, “New PET imaging agent for the serotonin transporter: [(18)F]ACF (2-[(2-amino-4-chloro-5-fluorophenyl)thio]-N,N-dimethyl-benzenmethanamine)” (J Med Chem, 2002).
# Key:
# Rattus norvegicus [1] = test: Effect of pretreatment with methylphenidate with a dose of 2 mg/kg (i.v.) on specific binding of [18F]-ACF in rat brain remainder; type: ADME, organism-based; design: dose 2 mg/kg, route intravenous; conditions: in vivo, iv
# In short: (§1)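 Rats pretreated iv with drug (2 mg/kg) or saline 5 min before iv [18F]ACF (50 μCi). Sacrificed 1 h after tracer. Brain regions were dissected, weighed and counted, and % dose/g was calculated against a diluted initial dose. Drug-treated rats were compared with saline controls by ANOVA/Dunnett's test (p<0.05). Three rats per point, average ± SD.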
# Rattus norvegicus [2] = organism: Rattus norvegicus; test: Organ distribution of [18F]-ACF radiolabeled compound in rat kidney after 60 min; type: ADME, organism-based; conditions: in vivo, 1 h
# In short: (§2)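 Under ether anesthesia, 30 μCi no-carrier-added tracer in 0.2 mL saline injected into the femoral vein. Rats killed by cardiac excision at the stated time. Organs were removed, weighed and counted; % dose/organ was calculated against counts of a 1% initial-dose standard. Three rats per time, average ± SD.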
# Rattus norvegicus [3] = organism: Rattus norvegicus; test: Regional brain distribution of [18F]ACF radiolabeled compound in rat striatum after 30 min; type: ADME, organism-based; conditions: in vivo, 0.5 h
# In short: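 Rats, three per group, under ether anaesthesia, given 30 μCi no-carrier-added tracer in 0.2 mL saline into the femoral vein. They were killed at the stated time by cardiac excision under ether. Striatum and other brain regions were dissected, weighed and counted. %dose/g was calculated against counts of 1% of the injected dose, as mean ± SD of three rats.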
# Rattus norvegicus [4] = test: Ratio of effect of pretreatment with methylphenidate with a dose of 2 mg/kg (i.v.) on specific binding of [18F]-ACF in rat brain remainder to that of cerebellum; type: ADME, organism-based; design: dose 2 mg/kg, route intravenous; conditions: in vivo, iv
# In short: (§3)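 Rats (three per point) pretreated iv with competing drug at 2 mg/kg or saline (control) 5 min before iv [18F]ACF (50 μCi). At 1 h post tracer, brain regions (cortex, striatum, hippocampus, cerebellum, hypothalamus, remainder) dissected, weighed, counted as % dose/g and expressed as ratio to cerebellum. Average ± SD; ANOVA with Dunnett's test vs saline controls, p < 0.05.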
# Rattus norvegicus [5] = organism: Rattus norvegicus; test: Organ distribution of [18F]-ACF radiolabeled compound in rat liver after 30 min; type: ADME, organism-based; conditions: in vivo, 0.5 h; in short: as §2
# Rattus norvegicus [6] = test: Effect of pretreatment with methylphenidate with a dose of 2 mg/kg (i.v.) on specific binding of [18F]ACF in rat brain hypothalamus; type: ADME, organism-based; design: dose 2 mg/kg, route intravenous; conditions: in vivo, iv; in short: as §1
# Rattus norvegicus [7] = organism: Rattus norvegicus; test: Regional brain distribution of [18F]ACF radiolabeled compound in rat hippocampus after 120 min; type: ADME, organism-based; conditions: in vivo, 2 h
# In short: (§4)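 Rats (three per group) under ether anesthesia got 30 μCi tracer in 0.2 mL saline into the femoral vein and were killed by cardiac excision at the stated time. Cortex, striatum, hippocampus, cerebellum, hypothalamus and the rest of brain were dissected, weighed and gamma counted. %dose/g was taken against counts of a diluted initial dose. Regional ratios are each region's %dose/g over cerebellum's. Mean ± SD.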
# Rattus norvegicus [8] = organism: Rattus norvegicus; test: Organ distribution of [18F]-ACF radiolabeled compound in rat spleen after 120 min; type: ADME, organism-based; conditions: in vivo, 2 h; in short: as §2
# Rattus norvegicus [9] = organism: Rattus norvegicus; test: Regional brain distribution of [18F]-ACF radiolabeled compound in rat cerebellum after 2 min; type: ADME, organism-based; conditions: in vivo; in short: as §4
# Rattus norvegicus [10] = organism: Rattus norvegicus; test: Regional brain distribution of [18F]ACF radiolabeled compound in rat remainder (rest of brain) after 2 min; type: ADME, organism-based; conditions: in vivo; in short: as §4
# Rattus norvegicus [11] = organism: Rattus norvegicus; test: Regional brain distribution of [18F]-ACF radiolabeled compound in rat hypothalamus after 120 min; type: ADME, organism-based; conditions: in vivo, 2 h; in short: as §4
# Rattus norvegicus [12] = organism: Rattus norvegicus; test: Regional brain distribution of [18F]ACF radiolabeled compound in rat cortex after 30 min; type: ADME, organism-based; conditions: in vivo, 0.5 h; in short: as §4
# Rattus norvegicus [13] = organism: Rattus norvegicus; test: Organ distribution of [18F]-ACF radiolabeled compound in rat lung after 240 min; type: ADME, organism-based; conditions: in vivo, 4 h; in short: as §2
# Rattus norvegicus [14] = organism: Rattus norvegicus; test: Regional brain distribution of [18F]ACF radiolabeled compound in rat remainder (rest of brain) after 120 min; type: ADME, organism-based; conditions: in vivo, 2 h; in short: as §4
# Rattus norvegicus [15] = organism: Rattus norvegicus; test: Ratio of regional brain distribution of [18F]ACF radiolabeled compound in rat cortex to that of cerebellum after 30 min; type: ADME, organism-based; conditions: in vivo, 0.5 h; in short: as §4
# Rattus norvegicus [16] = organism: Rattus norvegicus; test: Regional brain distribution of [18F]ACF radiolabeled compound in rat hippocampus after 2 min; type: ADME, organism-based; conditions: in vivo; in short: as §4
# Rattus norvegicus [17] = organism: Rattus norvegicus; test: Ratio of regional brain distribution of [18F]-ACF radiolabeled compound in rat hippocampus to that of cerebellum after 240 min; type: ADME, organism-based; conditions: in vivo, 4 h
# In short: (§5)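 Rats, three per time point, given 30 μCi tracer in 0.2 mL saline into femoral vein under ether anesthesia; killed at 2, 30, 60, 120 or 240 min. Cortex, striatum, hippocampus, cerebellum, hypothalamus and rest of brain dissected, weighed, counted; % dose/g against diluted initial dose, then each region divided by cerebellum. Average of three rats ± SD.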
# Rattus norvegicus [18] = organism: Rattus norvegicus; test: Organ distribution of [18F]ACF radiolabeled compound in rat liver after 240 min; type: ADME, organism-based; conditions: in vivo, 4 h
# In short: (§6)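 Rats, three per time point, under ether anesthesia; 30 μCi tracer in 0.2 mL saline injected into femoral vein. Sacrificed by cardiac excision under ether at 2, 30, 60, 120 or 240 min. Organs removed, weighed and counted; % dose/organ calculated against counts of 1% of initial dose counted at the same time. Average of three rats ± SD.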
# Rattus norvegicus [19] = test: Effect of pretreatment with […] with a dose of 2 mg/kg (i.v.) on specific binding of [18F]ACF in rat brain blood; type: ADME, organism-based; design: dose 2 mg/kg, route intravenous; conditions: in vivo, iv; in short: as §1
# Rattus norvegicus [20] = organism: Rattus norvegicus; test: Organ distribution of [18F]-ACF radiolabeled compound in rat lung after 30 min; type: ADME, organism-based; conditions: in vivo, 0.5 h; in short: as §2
# Rattus norvegicus [21] = organism: Rattus norvegicus; test: Organ distribution of [18F]-ACF radiolabeled compound in rat muscle after 120 min; type: ADME, organism-based, Muscle tissue; conditions: in vivo, 2 h; in short: as §2
# Rattus norvegicus [22] = organism: Rattus norvegicus; test: Organ distribution of [18F]-ACF radiolabeled compound in rat brain after 60 min; type: ADME, organism-based; conditions: in vivo, 1 h; in short: as §2
# Rattus norvegicus [23] = organism: Rattus norvegicus; test: Ratio of regional brain distribution of [18F]ACF radiolabeled compound in rat cerebellum to that of cerebellum after 30 min; type: ADME, organism-based; conditions: in vivo, 0.5 h; in short: as §4
# Rattus norvegicus [24] = organism: Rattus norvegicus; test: Ratio of regional brain distribution of [18F]-ACF radiolabeled compound in rat hippocampus to that of cerebellum after 30 min; type: ADME, organism-based; conditions: in vivo, 0.5 h; in short: as §5
# Rattus norvegicus [25] = organism: Rattus norvegicus; test: Organ distribution of [18F]-ACF radiolabeled compound in rat heart after 30 min; type: ADME, organism-based; conditions: in vivo, 0.5 h; in short: as §2
# Rattus norvegicus [26] = organism: Rattus norvegicus; test: Ratio of regional brain distribution of [18F]-ACF radiolabeled compound in rat remainder to that of cerebellum after 120 min; type: ADME, organism-based; conditions: in vivo, 2 h; in short: as §4
# Rattus norvegicus [27] = organism: Rattus norvegicus; test: Organ distribution of [18F]-ACF radiolabeled compound in rat spleen after 60 min; type: ADME, organism-based; conditions: in vivo, 1 h; in short: as §6
# Rattus norvegicus [28] = test: Ratio of effect of pretreatment with methylphenidate with a dose of 2 mg/kg (i.v.) on specific binding of [18F]ACF in rat brain hypothalamus to that of cerebellum; type: ADME, organism-based; design: dose 2 mg/kg, route intravenous; conditions: in vivo, iv; in short: as §3
# Rattus norvegicus [29] = test: Ratio of effect of pretreatment with nisoxatine with a dose of 2 mg/kg (i.v.) on specific binding of [18F]ACF in rat brain cerebellum to that of cerebellum; type: ADME, organism-based; design: dose 2 mg/kg, route intravenous; conditions: in vivo, iv; in short: as §3
# Rattus norvegicus [30] = organism: Rattus norvegicus; test: Organ distribution of [18F]-ACF radiolabeled compound in rat kidney after 240 min; type: ADME, organism-based; conditions: in vivo, 4 h; in short: as §2
# Rattus norvegicus [31] = organism: Rattus norvegicus; test: Organ distribution of [18F]-ACF radiolabeled compound in rat muscle after 240 min; type: ADME, organism-based, Muscle tissue; conditions: in vivo, 4 h; in short: as §2
# Rattus norvegicus [32] = organism: Rattus norvegicus; test: Organ distribution of [18F]-ACF radiolabeled compound in rat lung after 60 min; type: ADME, organism-based; conditions: in vivo, 1 h; in short: as §2
# Rattus norvegicus [33] = organism: Rattus norvegicus; test: Ratio of regional brain distribution of [18F]ACF radiolabeled compound in rat cortex to that of cerebellum after 2 min; type: ADME, organism-based; conditions: in vivo; in short: as §4
# Rattus norvegicus [34] = organism: Rattus norvegicus; test: Ratio of regional brain distribution of [18F]ACF radiolabeled compound in rat hypothalamus to that of cerebellum after 120 min; type: ADME, organism-based; conditions: in vivo, 2 h; in short: as §4
# Rattus norvegicus [35] = organism: Rattus norvegicus; test: Organ distribution of [18F]ACF radiolabeled compound in rat blood after 240 min; type: ADME, organism-based; conditions: in vivo, 4 h; in short: as §6
# Rattus norvegicus [36] = organism: Rattus norvegicus; test: Organ distribution of [18F]ACF radiolabeled compound in rat blood after 30 min; type: ADME, organism-based; conditions: in vivo, 0.5 h; in short: as §6
structure (smiles),measurement,setting,value
CN(C)Cc1ccccc1Sc1cc(F)c(Cl)cc1N,Dose/g,Rattus norvegicus [1],0.38%
same,Dose/g,Rattus norvegicus [2],1.38 % dose/organ
same,Dose/g,Rattus norvegicus [3],0.76%
same,Ratio,Rattus norvegicus [4],2.23
same,Dose/g,Rattus norvegicus [5],15.2 % dose/organ
same,Dose/g,Rattus norvegicus [6],0.52%
same,Dose/g,Rattus norvegicus [7],0.14%
same,Dose/g,Rattus norvegicus [8],0.06 % dose/organ
same,Dose/g,Rattus norvegicus [9],1.33%
same,Dose/g,Rattus norvegicus [10],1.69%
same,Dose/g,Rattus norvegicus [11],0.17%
same,Dose/g,Rattus norvegicus [12],0.62%
same,Dose/g,Rattus norvegicus [13],0.15 % dose/organ
same,Dose/g,Rattus norvegicus [14],0.12%
same,Ratio,Rattus norvegicus [15],1.69
same,Dose/g,Rattus norvegicus [16],1.6%
same,Ratio,Rattus norvegicus [17],1.99
same,Dose/g,Rattus norvegicus [18],3.55 % dose/organ
same,Dose/g,Rattus norvegicus [19],0.26%
same,Dose/g,Rattus norvegicus [20],1.76 % dose/organ
same,Dose/g,Rattus norvegicus [21],4.02 % dose/organ
same,Dose/g,Rattus norvegicus [22],0.69 % dose/organ
same,Ratio,Rattus norvegicus [23],1
same,Ratio,Rattus norvegicus [24],1.89
same,Dose/g,Rattus norvegicus [25],0.18 % dose/organ
same,Ratio,Rattus norvegicus [26],2.34
same,Dose/g,Rattus norvegicus [27],0.13 % dose/organ
same,Ratio,Rattus norvegicus [28],3.05
same,Ratio,Rattus norvegicus [29],1
same,Dose/g,Rattus norvegicus [30],0.51 % dose/organ
same,Dose/g,Rattus norvegicus [31],2.08 % dose/organ
same,Dose/g,Rattus norvegicus [32],0.73 % dose/organ
same,Ratio,Rattus norvegicus [33],1.84
same,Ratio,Rattus norvegicus [34],3.23
same,Dose/g,Rattus norvegicus [35],2.33 % dose/organ
same,Dose/g,Rattus norvegicus [36],4.52 % dose/organ
